Measurements as given in ChEMBL document CHEMBL1149618, “Selection, synthesis, and structure-activity relationship of tetrahydropyrido[4,3-d]pyrimidine-2,4-diones as human GnRH receptor antagonists” (Bioorg Med Chem, 2007).
pKi: −log10 of the molar value. Activity calls are given as the source filed them. The calls are words filed in the database; no cut-off is given here.

Each molecule was assayed against T1, Gonadotropin-releasing hormone receptor (Homo sapiens) (UniProt P30968) (assay: (§1) Displacement of [125I]His5,D-Tyr6]GnRH from human cloned GnRH receptor transfected in COS7 cells). Conditions: COS-7.
T1 sequence (whole entry): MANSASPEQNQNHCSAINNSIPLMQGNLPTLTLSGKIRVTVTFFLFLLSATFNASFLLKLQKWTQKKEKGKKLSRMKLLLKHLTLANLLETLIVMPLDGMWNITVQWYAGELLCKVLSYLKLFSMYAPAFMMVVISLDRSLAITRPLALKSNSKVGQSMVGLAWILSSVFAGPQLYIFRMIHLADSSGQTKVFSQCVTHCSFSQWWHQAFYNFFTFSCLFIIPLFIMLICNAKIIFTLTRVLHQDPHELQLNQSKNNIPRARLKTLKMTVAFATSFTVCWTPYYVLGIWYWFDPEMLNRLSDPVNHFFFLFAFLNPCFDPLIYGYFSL
Assay type: cell-based
How it was run: (§2)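 Competition binding against the radiolabelled GnRH agonist at the cloned human GnRH receptor, following a previously published method. Only compounds above 85% UV purity at 220 and 254 nm by LC–MS were assayed. Each compound was tested at least twice.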

Activity	SMILES
inactive	COc1ccccc1CN1CCc2c(c(=O)n(CCN(C)CCc3ccccn3)c(=O)n2Cc2c(F)cccc2F)C1

What follows are molecules tested against T2, Gonadotropin-releasing hormone receptor (Homo sapiens, UniProt P30968) (assay: as §1). Conditions: not given.
T2 sequence (P30968 whole entry): T1 sequence (whole entry)
Assay type: cell-based, COS-7
How it was run: as §2

pKi	SMILES
7.70	O=c1c2c(n(Cc3c(F)cccc3F)c(=O)n1C[C@H]1CCCN1Cc1ccccn1)CCN(Cc1ccc(Cl)cc1)C2
6.09	CN(CCc1ccccn1)CCn1c(=O)c2c(n(Cc3c(F)cccc3F)c1=O)CCN(Cc1ccc(S(C)(=O)=O)cc1)C2
6.42	Cc1c(CN2CCc3c(c(=O)n(CCN(C)CCc4ccccn4)c(=O)n3CC3CCCCC3)C2)sc2ccccc12
5.85	CCc1ccc(CN2CCc3c(c(=O)n(CCN(C)C)c(=O)n3Cc3c(F)cccc3F)C2)cc1
5.66	COc1cccc(-n2c(=O)c3c(n(Cc4c(F)cccc4F)c2=O)CN(CCc2c[nH]c4ccccc24)CC3)c1
7.07	Cc1ccccc1CN1CCc2c(c(=O)n(CCN(C)CCc3ccccn3)c(=O)n2Cc2c(F)cccc2F)C1
7.00	COc1ccc(CN2CCc3c(c(=O)n(CCN(C)CCc4ccccn4)c(=O)n3Cc3c(F)cccc3F)C2)cc1
6.02	Cc1ccc(CN2CCc3c(c(=O)n(CC4CCCCN4Cc4ccccc4)c(=O)n3Cc3c(F)cccc3F)C2)c(C)c1 (centres undefined)
5.59	Cc1ccc(CN2CCc3c(c(=O)n(CC4CCCN(C5CCCC5)C4)c(=O)n3Cc3c(F)cccc3F)C2)c(C)c1 (centres undefined)
6.52	CN(CCc1ccccn1)CCn1c(=O)c2c(n(Cc3c(F)cccc3F)c1=O)CCN(Cc1ccc(C(C)(C)C)cc1)C2
< 5.00	Cc1ccc(CN2CCc3c(c(=O)n(CC4CCCCN4)c(=O)n3Cc3c(F)cccc3F)C2)c(C)c1 (centres undefined)
6.27	COc1cccc(-n2c(=O)c3c(n(Cc4c(F)cccc4F)c2=O)CN(Cc2ccc(-n4ccnc4)cc2)CC3)c1
7.70	CCc1ccc(CN2CCc3c(c(=O)n(CCN(C)CCc4ccccn4)c(=O)n3Cc3c(F)cccc3F)C2)cc1
7.15	CN(C)[C@@H](Cn1c(=O)c2c(n(Cc3c(F)cccc3F)c1=O)CCN(Cc1ccc(Cl)cc1)C2)c1ccccc1
8.00	CSc1ccc(CN2CCc3c(c(=O)n(CCN(C)CCc4ccccn4)c(=O)n3Cc3c(F)cccc3F)C2)cc1
< 5.00	CN(CCc1ccccn1)CCn1c(=O)c2c(n(Cc3c(F)cccc3F)c1=O)CCNC2
7.35	CN[C@@H](Cn1c(=O)c2c(n(Cc3c(F)cccc3F)c1=O)CCN(Cc1ccc(Cl)cc1)C2)c1ccccc1
7.82	CCSc1ccc(CN2CCc3c(c(=O)n(CCN(C)CCc4ccccn4)c(=O)n3Cc3c(F)cccc3F)C2)cc1
6.07	CN(CCc1ccccn1)CCn1c(=O)c2c(n(Cc3c(F)cccc3F)c1=O)CCN(Cc1cccc(Cl)c1)C2
7.60	Cc1ccc(CN2CCc3c(c(=O)n(CC4CCCCN4Cc4ccccn4)c(=O)n3Cc3c(F)cccc3F)C2)c(C)c1 (centres undefined)

pKi	SMILES
< 5.00	CN(CCc1ccccn1)CCn1c(=O)c2c(n(Cc3c(F)cccc3F)c1=O)CCN(Cc1nc3ccccc3n1C)C2
6.80	Cc1ccc(CN2CCc3c(c(=O)n(CC4CCCN(Cc5ccccc5)C4)c(=O)n3Cc3c(F)cccc3F)C2)c(C)c1 (centres undefined)
7.10	Cc1c(CN2CCc3c(c(=O)n(CCN(C)CCc4ccccn4)c(=O)n3Cc3ccccc3F)C2)sc2ccccc12
< 5.00	O=c1c2c(n(Cc3c(F)cccc3F)c(=O)n1C[C@H]1CCCN1)CCN(Cc1ccc(Cl)cc1)C2
< 5.00	CN(CCc1ccccn1)CCn1c(=O)c2c(n(Cc3c(F)cccc3F)c1=O)CCN(Cc1ccncc1)C2
< 5.00	Cc1c(CN2CCc3[nH]c(=O)n(CCN(C)CCc4ccccn4)c(=O)c3C2)sc2ccccc12
6.29	CN(CCc1ccccn1)CCn1c(=O)c2c(n(Cc3c(F)cccc3F)c1=O)CCN(CCc1c[nH]c3ccccc13)C2
6.01	COc1cccc(-n2c(=O)c3c(n(Cc4c(F)cccc4F)c2=O)CNCC3)c1
5.77	Cc1ccc(CN2CCc3c(c(=O)n(CC4CCCCN4C)c(=O)n3Cc3c(F)cccc3F)C2)c(C)c1 (centres undefined)
7.46	Cc1ccc(CN2CCc3c(c(=O)n(CCN(C)CCc4ccccn4)c(=O)n3Cc3c(F)cccc3F)C2)cc1
6.52	Cc1c(CN2CCc3c(c(=O)n(CCN(C)CCc4ccccn4)c(=O)n3Cc3ccccc3)C2)sc2ccccc12
< 5.00	Cc1ccc(CN2CCc3c(c(=O)n(CC4CCCN(C)C4)c(=O)n3Cc3c(F)cccc3F)C2)c(C)c1 (centres undefined)
8.30	Cc1cc(Cl)ccc1CN1CCc2c(c(=O)n(CCN(C)CCc3ccccn3)c(=O)n2Cc2c(F)cccc2F)C1
7.52	CN(CCc1ccccn1)CCn1c(=O)c2c(n(Cc3c(F)cccc3F)c1=O)CCN(Cc1ccc(C(F)(F)F)cc1)C2
5.61	Cc1ccc(CN2CCc3c(c(=O)n(CC4CCCNC4)c(=O)n3Cc3c(F)cccc3F)C2)c(C)c1 (centres undefined)
8.30	Cc1ccc(CN2CCc3c(c(=O)n(CCN(C)CCc4ccccn4)c(=O)n3Cc3c(F)cccc3F)C2)c(C)c1
5.59	Cc1ccc(CN2CCc3c(c(=O)n(CC4CCCCN4CC(C)C)c(=O)n3Cc3c(F)cccc3F)C2)c(C)c1 (centres undefined)
6.28	Cc1ccc(CN2CCc3c(c(=O)n(CC4CCCCN4C4CCCC4)c(=O)n3Cc3c(F)cccc3F)C2)c(C)c1 (centres undefined)
5.62	O=c1c2c(n(Cc3c(F)cccc3F)c(=O)n1C[C@@H]1CCCCN1CCc1ccccn1)CCN(Cc1ccc(Cl)cc1)C2
6.00	CN(CCc1ccccn1)CCn1c(=O)c2c(n(Cc3c(F)cccc3F)c1=O)CCN(Cc1ccccc1)C2

pKi	SMILES
< 5.00	Cc1ccc(CN2CCc3c(c(=O)n(CC4CCCN(CC(C)C)C4)c(=O)n3Cc3c(F)cccc3F)C2)c(C)c1 (centres undefined)
8.00	O=c1c2c(n(Cc3c(F)cccc3F)c(=O)n1C[C@H]1CCCN1CCc1ccccn1)CCN(Cc1ccc(Cl)cc1)C2
< 5.00	COc1cccc(-n2c(=O)c3c(n(Cc4c(F)cccc4F)c2=O)CN(Cc2ccc(C)cc2)CC3)c1
7.82	Cc1c(CN2CCc3c(c(=O)n(CCN(C)CCc4ccccn4)c(=O)n3Cc3c(F)cccc3F)C2)sc2ccccc12
< 5.00	CN(CCc1ccccn1)CCn1c(=O)c2c(n(Cc3c(F)cccc3F)c1=O)CCN(Cc1ccc(-n3ccnc3)cc1)C2
5.74	Cc1ccc(CN2CCc3c(c(=O)n(CCN(C)CC(C)C)c(=O)n3Cc3c(F)cccc3F)C2)c(C)c1
< 5.00	Cc1c(CN2CCc3c(c(=O)n(CCN(C)CCc4ccccn4)c(=O)n3C)C2)sc2ccccc12
5.86	O=c1c2c(n(Cc3c(F)cccc3F)c(=O)n1C[C@H]1CCCN1C1CCCC1)CCN(Cc1ccc(Cl)cc1)C2
5.89	COc1cccc(-n2c(=O)c3c(n(Cc4c(F)cccc4F)c2=O)CN(Cc2ccccc2)CC3)c1
5.80	COc1cccc(-n2c(=O)c3c(n(Cc4c(F)cccc4F)c2=O)CN(Cc2ccncc2)CC3)c1
6.01	COc1cccc(-n2c(=O)c3c(n(Cc4c(F)cccc4F)c2=O)CN(Cc2ccccc2OC)CC3)c1
6.59	CN(CCc1ccccn1)CCn1c(=O)c2c(n(Cc3c(F)cccc3F)c1=O)CCN(Cc1ccc(Cl)c(Cl)c1)C2
7.52	O=c1c2c(n(Cc3c(F)cccc3F)c(=O)n1C[C@H]1CCCCN1CCc1ccccn1)CCN(Cc1ccc(Cl)cc1)C2
6.31	Cc1ccc(CN2CCc3c(c(=O)n(CC4CCCN(Cc5ccccn5)C4)c(=O)n3Cc3c(F)cccc3F)C2)c(C)c1 (centres undefined)
8.00	Cc1c(CN2CCc3c(c(=O)n(CCN(C)CCc4ccccn4)c(=O)n3Cc3c(F)cccc3C(F)(F)F)C2)sc2ccccc12
6.22	Cc1ccc(CN2CCc3c(c(=O)n(CC4CCCN(CCc5ccccn5)C4)c(=O)n3Cc3c(F)cccc3F)C2)c(C)c1 (centres undefined)
6.74	Cc1ccc(CN2CCc3c(c(=O)n(CCN(C)Cc4ccccn4)c(=O)n3Cc3c(F)cccc3F)C2)c(C)c1
7.77	CN(CCc1ccccn1)CCn1c(=O)c2c(n(Cc3c(F)cccc3F)c1=O)CCN(Cc1ccc(Cl)cc1)C2
